Data published in ChEMBL document CHEMBL1821648, “(2S,3S)-sulfated pterosin C, a cytotoxic sesquiterpene from the Bangladeshi mangrove fern Acrostichum aureum” (J Nat Prod, 2011).
The source made the active and inactive calls. The rule behind the calls is not given here.

Legend:
MCF7 = assay: Cytotoxicity against human MCF7 cells after 48 hrs by MTT assay; type: functional, cell-based; settings: MCF7, 48 h
Outline: (§1)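 Cells seeded at 1.0 × 10^4 to 3.5 × 10^4 per well and incubated 24 h at 37 °C under 5% CO2. Exposed to a range of compound concentrations for 48 h, washed, then given MTT for 2 h and lysed. Absorbance read at 560 nm 45 min after lysis; IC50 from probit analysis. Cycloheximide as positive control.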

MDA-MB-231 = assay: Cytotoxicity against human MDA-MB-231 cells after 48 hrs by MTT assay; type: functional, cell-based; settings: MDA-MB-231, 48 h; outline: as §1
AGS [1] = assay: Cytotoxicity against human AGS cells after 48 hrs by MTT assay; type: functional, cell-based; outline: as §1
AGS [2] = assay: Induction of apoptosis in human AGS cells assessed as early apoptosis level at 150 ug/mL after 48 hrs by Annexin V-FITC apoptosis assay; type: functional, cell-based
Outline: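 AGS cells seeded at 40 × 10^4 per well and incubated 24 h at 37 °C under 5% CO2. Treated 24 and 48 h with test compound at 15 μg/mL, or cycloheximide at 150 μg/mL as positive control; untreated cells as negative control. Trypsinized, pelleted, then resuspended in binding buffer (0.1 M Hepes/NaOH, 1.4 M NaCl, 25 mM CaCl2). Stained with FITC-annexin V plus PI for 15 min, dark, room temperature. Flow cytometry within 1 h; early apoptosis counted as AV+/PI−.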

NIH3T3 = assay: Cytotoxicity against mouse NIH/3T3 cells after 48 hrs by MTT assay; type: functional, cell-based; settings: NIH3T3, 48 h; outline: as §1
HT-29 = assay: Cytotoxicity against human HT-29 cells after 48 hrs by MTT assay; type: functional, cell-based; settings: HT-29, 48 h; outline: as §1
AGS [3] = assay: Induction of apoptosis in human AGS cells assessed as early apoptosis level at 15 ug/mL after 48 hrs by Annexin V-FITC apoptosis assay; type: functional
Outline: (§2)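 Cells plated at 40 × 10^4 per well, grown 24 h at 37 C in 5% CO2, then exposed to compound at 15 μg/mL for the stated time. Harvested by rapid trypsinisation, pelleted, resuspended in binding buffer (0.1 M Hepes/NaOH, 1.4 M NaCl, 25 mM CaCl2). Stained with FITC-annexin V and PI for 15 min, dark, room temperature. Flow cytometry within 1 h; early apoptosis scored as AV+/PI−. Untreated cells as negative control, cycloheximide 150 μg/mL as positive control.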

AGS [4] = assay: Induction of apoptosis in human AGS cells assessed as early apoptosis level at 15 ug/mL after 24 hrs by Annexin V-FITC apoptosis assay; type: functional; outline: as §2

`C[C@@H]1C[C@@H]([C@H](O)CC2CC(=O)NC(=O)C2)C(=O)[C@@H](C)C1` [CYCLOHEXIMIDE] was tested, and the IC50 (MCF7) was > 100 µM, the IC50 (MDA-MB-231) was 1.2 µM and the IC50 (AGS [1]) was 3.6 µM. The Activity (AGS [2]) was “Active”, the IC50 (NIH3T3) was 1.1 µM and the IC50 (HT-29) was 12.8 µM.
`Cc1cc2c(c(C)c1CCOS(=O)(=O)O)C(=O)[C@@H](C)[C@@H]2O` was tested, and the IC50 (MCF7) was 64.4 µM, the Activity (AGS [3]) was 25.2% and the IC50 (MDA-MB-231) was > 100 µM. For the same compound, the Activity (AGS [4]) was 6.8%, the IC50 (AGS [1]) was 23.9 µM and the IC50 (NIH3T3) was 46.8 µM. For the same compound, the IC50 (HT-29) was 68.8 µM.
